Source: ChEMBL document CHEMBL3352189 (J Med Chem, 2014)
In brackets after ≈: the same amount, converted by molar mass.

How the values were obtained:
[1] = Chemical stability in presence of 5x DTT assessed as parent compound remaining incubated for 8 hrs; type: physicochemical; conditions: read-out: Stability
[2] = molecular target: D(1A) dopamine receptor (Homo sapiens) (UniProt P21728); assay: Displacement of [3H]SCH-23390 from human dopamine D1 receptor at 10 uM
Mus musculus [3] = assay: Toxicity in Venezuelan equine encephalitis virus TC83 infected C3H/HeN mouse assessed as body weight loss at 40 mg/kg/day, ip BID for 4 days; type: organism-based; set-up: route intraperitoneal; conditions: in vivo, 96 h
[4] = molecular target: 5-hydroxytryptamine receptor 3A (Homo sapiens) (UniProt P46098); assay: Displacement of [3H]GR-65630 from human 5HT3 receptor at 10 uM
Rattus norvegicus [5] = species: Rattus norvegicus; assay: Displacement of [125I]triiodothyronine from rat thyroid hormone receptor 10 uM
Rattus norvegicus [6] = species: Rattus norvegicus; assay: Displacement of [3H]rolipram from rat Rolipram binding site at 10 uM
[7] = molecular target: Cysteinyl leukotriene receptor 1 (Homo sapiens) (UniProt Q9Y271); assay: Displacement of [3H]LTD4 from human CysLT1 receptor at 10 uM
CYP2C19 = CYP2C19 (Homo sapiens, UniProt P33261); assay: Inhibition of human CYP2C19 at 10 uM; type: ADME
[8] = molecular target: L-type calcium channel, benzothiazepine site (Rattus norvegicus, UniProt P22002+P27732+Q02485); assay: Displacement of [3H]diltiazem from rat calcium channel L-Type benzothiazepine site at 10 uM; type: protein assay; conditions: probe [3H]diltiazem
[9] = molecular target: Cannabinoid receptor 1 (Homo sapiens) (UniProt P21554); assay: Displacement of [3H]SR141716A from human CB1 receptor at 10 uM
[10] = Plasma concentration in C57BL/6 mouse at 5 mg/kg, ip administered as single dose measured after 20 mins by LC/MS analysis based RACE assay; type: ADME, organism-based; set-up: dose 5 mg/kg, route intraperitoneal
In short: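 Single intraperitoneal dose of 1, 5 or 10 mg/kg given to C57BL/6 mice, 3 mice per dose and time point, with a vehicle-control cohort. Plasma was sampled at 20 and 120 min post-dose and drug level measured by LC/MS. Each time point averaged two injections (<20% difference); values are means ± standard deviation in μM.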

Liver = assay: Stability in mouse liver microsomes as parent compound remaining; type: ADME
In short: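 Mouse hepatic microsomes incubated for 1 h; reported as % parent remaining.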

Mus musculus [11] = assay: Toxicity in Venezuelan equine encephalitis virus TC83 infected C3H/HeN mouse assessed as induction of lethargy at 5 mg/kg/day, ip BID for 4 days; type: organism-based; set-up: route intraperitoneal; conditions: in vivo, 96 h
[12] = molecular target: Adenosine receptor A3 (Homo sapiens) (UniProt P0DMS8); assay: Displacement of [125I]AB-MECA from human adenosine A3 receptor at 10 uM
[13] = Drug concentration in C57BL/6 mouse brain at 5 mg/kg, ip administered as single dose measured after 120 mins by LC/MS analysis based RACE assay; type: ADME, organism-based; set-up: dose 5 mg/kg, route intraperitoneal; conditions: read-out: Drug uptake
In short: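 Brain tissue taken at the terminal 120 min point after one intraperitoneal dose (1, 5 or 10 mg/kg) in C57BL/6 mice, 3 per group, with a vehicle cohort. Drug level measured by LC/MS, averaging two injections per sample; reported as mean ± standard deviation, μM.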

CYP2D6 = CYP2D6 (Homo sapiens, UniProt P10635); assay: Inhibition of human CYP2D6 at 10 uM; type: ADME
[14] = molecular target: Sodium-dependent dopamine transporter (Homo sapiens) (UniProt Q01959); assay: Displacement of [125I]RTI-55 from human DAT at 10 uM
[15] = molecular target: Alpha-1D adrenergic receptor (Homo sapiens) (UniProt P25100); assay: Displacement of [3H]prazosin from human adrenergic alpha1D receptor at 10 uM
[16] = molecular target: Androgen receptor (Rattus norvegicus) (UniProt P15207); assay: Displacement of [3H]mibolerone from rat androgen receptor at 10 uM
[17] = molecular target: Alpha-2A adrenergic receptor (Homo sapiens) (UniProt P08913); assay: Displacement of [3H]MK-912 from human adrenergic alpha2A receptor at 10 uM
[18] = tested on: Venezuelan equine encephalitis virus; assay: Antiviral activity against Venezuelan equine encephalitis virus V3526 infected in Vero 76 cells assessed as reduction in virus-induced cytopathic effect after 2 days by Celltiter-Glo reagent based assay; type: functional, organism-based; conditions: V3526, Vero 76, 48 h
[19] = Aqueous solubility in PBS buffer; type: physicochemical
In short: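 Solubility measured in 1× PBS at pH 7.4.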

[20] = molecular target: Kappa-type opioid receptor (Homo sapiens) (UniProt P41145); assay: Displacement of [3H]diprenorphine from human kappa opiate receptor at 10 uM
[21] = molecular target: Muscarinic acetylcholine receptor M1 (Homo sapiens) (UniProt P11229); assay: Displacement of [3H]N-Methylscopolamine from human muscarinic M1 receptor at 10 uM
Mus musculus [22] = species: Mus musculus; assay: Displacement of [3H]PDBu from mouse phorbol ester receptor at 10 uM
[23] = molecular target: Neuronal acetylcholine receptor (Rattus norvegicus) (UniProt P04757+P09483+P12389+P12390+P12392+P43144+Q9JLB5+P12391+P43143+P20420+Q05941); assay: Displacement of [125I]epibatidine from human nAchR at 10 uM; type: protein-complex assay
Mus musculus [24] = assay: Toxicity in Venezuelan equine encephalitis virus TC83 infected C3H/HeN mouse assessed as induction of hunched posture at 40 mg/kg/day, ip BID for 4 days; type: organism-based; set-up: route intraperitoneal; conditions: in vivo, 96 h
Mus musculus [25] = assay: Toxicity in Venezuelan equine encephalitis virus TC83 infected C3H/HeN mouse assessed as body weight loss at 5 mg/kg/day, ip BID for 4 days; type: organism-based; set-up: route intraperitoneal; conditions: in vivo, 96 h
CYP2C9 = CYP2C9 (Homo sapiens, UniProt P11712); assay: Inhibition of human CYP2C9 at 10 uM; type: ADME
Rattus norvegicus [26] = species: Rattus norvegicus; assay: Displacement of [35S]ATP-alphaS from rat P2Y channel at 10 uM
[27] = molecular target: GABA-A receptor; anion channel (Homo sapiens) (UniProt P14867+P47870+P18507+P28472+P48169+Q99928+Q9UN88+P34903+O00591+O14764+Q8N1C3+P18505+P78334+P47869+P31644+Q16445); assay: Displacement of ABC from rat GABAA receptor central muscimol site at 10 uM; type: protein-complex assay; conditions: target entry is the homologue from another species
[28] = molecular target: D(3) dopamine receptor (Homo sapiens) (UniProt P35462); assay: Displacement of [3H]spiperone from human dopamine D3 receptor at 10 uM
[29] = molecular target: Adenosine receptor A2a (Homo sapiens) (UniProt P29274); assay: Displacement of [3H]CGS-21680 from human adenosine A2A receptor at 10 uM
[30] = molecular target: 5-hydroxytryptamine receptor 1A (Homo sapiens) (UniProt P08908); assay: Displacement of [3H]8-OH-DPAT from human 5HT1A receptor at 10 uM
[31] = tested on: Venezuelan equine encephalitis virus; assay: Antiviral activity against Venezuelan equine encephalitis virus TrD infected in Vero 76 cells assessed as reduction in virus-induced cytopathic effect after 2 days by Celltiter-Glo reagent based assay; type: functional, organism-based; conditions: Vero 76, 48 h
[32] = molecular target: Muscarinic acetylcholine receptor M2 (Homo sapiens) (UniProt P08172); assay: Displacement of [3H]N-Methylscopolamine from human muscarinic M2 receptor at 10 uM

Sequence of D(3) dopamine receptor (Homo sapiens) (P35462 whole entry): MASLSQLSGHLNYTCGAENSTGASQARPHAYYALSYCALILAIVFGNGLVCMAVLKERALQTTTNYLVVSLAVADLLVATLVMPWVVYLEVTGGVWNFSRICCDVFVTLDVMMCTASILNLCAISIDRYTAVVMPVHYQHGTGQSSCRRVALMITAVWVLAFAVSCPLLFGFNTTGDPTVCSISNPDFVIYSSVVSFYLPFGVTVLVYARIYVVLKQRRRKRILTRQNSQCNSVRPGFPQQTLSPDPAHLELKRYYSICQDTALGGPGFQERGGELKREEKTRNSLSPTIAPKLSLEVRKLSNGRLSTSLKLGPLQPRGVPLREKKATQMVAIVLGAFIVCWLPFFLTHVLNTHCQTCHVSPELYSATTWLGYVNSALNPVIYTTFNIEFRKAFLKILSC
Sequence of Adenosine receptor A2a (Homo sapiens) (P29274 whole entry): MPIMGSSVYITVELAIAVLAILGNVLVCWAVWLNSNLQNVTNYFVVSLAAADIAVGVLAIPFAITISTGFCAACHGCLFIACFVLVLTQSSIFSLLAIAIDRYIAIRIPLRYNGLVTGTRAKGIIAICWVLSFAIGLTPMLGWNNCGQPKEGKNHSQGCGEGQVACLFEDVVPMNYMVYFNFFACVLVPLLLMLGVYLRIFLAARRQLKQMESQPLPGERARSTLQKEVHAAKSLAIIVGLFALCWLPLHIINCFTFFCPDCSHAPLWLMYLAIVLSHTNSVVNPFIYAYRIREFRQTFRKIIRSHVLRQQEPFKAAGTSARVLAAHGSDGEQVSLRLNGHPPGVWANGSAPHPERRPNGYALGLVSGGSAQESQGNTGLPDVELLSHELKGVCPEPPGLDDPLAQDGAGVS
Sequence of Cysteinyl leukotriene receptor 1 (Homo sapiens) (Q9Y271 whole entry): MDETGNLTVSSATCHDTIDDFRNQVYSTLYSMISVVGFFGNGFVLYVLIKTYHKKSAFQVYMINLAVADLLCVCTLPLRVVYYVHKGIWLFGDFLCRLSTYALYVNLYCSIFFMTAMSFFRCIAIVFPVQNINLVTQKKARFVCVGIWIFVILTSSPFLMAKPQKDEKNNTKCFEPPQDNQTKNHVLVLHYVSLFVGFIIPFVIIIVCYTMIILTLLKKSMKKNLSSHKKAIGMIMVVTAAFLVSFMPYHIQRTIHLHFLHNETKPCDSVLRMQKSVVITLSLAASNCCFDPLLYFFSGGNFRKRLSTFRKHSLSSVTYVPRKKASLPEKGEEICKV
Sequence of CYP2C19 (P33261 whole entry): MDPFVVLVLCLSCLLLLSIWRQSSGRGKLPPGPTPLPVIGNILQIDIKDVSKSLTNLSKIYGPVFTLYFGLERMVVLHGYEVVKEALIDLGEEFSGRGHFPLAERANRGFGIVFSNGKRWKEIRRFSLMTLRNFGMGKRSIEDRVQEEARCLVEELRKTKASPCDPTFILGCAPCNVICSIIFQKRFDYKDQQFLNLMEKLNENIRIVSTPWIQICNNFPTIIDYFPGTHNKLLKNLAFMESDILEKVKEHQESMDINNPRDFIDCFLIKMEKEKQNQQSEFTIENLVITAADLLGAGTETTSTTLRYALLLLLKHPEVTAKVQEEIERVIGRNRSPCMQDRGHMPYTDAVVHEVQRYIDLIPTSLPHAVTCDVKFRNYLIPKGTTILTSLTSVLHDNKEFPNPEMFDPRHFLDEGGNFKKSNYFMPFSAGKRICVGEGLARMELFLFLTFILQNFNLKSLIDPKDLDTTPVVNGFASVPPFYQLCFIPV
Sequence of Alpha-1D adrenergic receptor (Homo sapiens) (P25100 whole entry): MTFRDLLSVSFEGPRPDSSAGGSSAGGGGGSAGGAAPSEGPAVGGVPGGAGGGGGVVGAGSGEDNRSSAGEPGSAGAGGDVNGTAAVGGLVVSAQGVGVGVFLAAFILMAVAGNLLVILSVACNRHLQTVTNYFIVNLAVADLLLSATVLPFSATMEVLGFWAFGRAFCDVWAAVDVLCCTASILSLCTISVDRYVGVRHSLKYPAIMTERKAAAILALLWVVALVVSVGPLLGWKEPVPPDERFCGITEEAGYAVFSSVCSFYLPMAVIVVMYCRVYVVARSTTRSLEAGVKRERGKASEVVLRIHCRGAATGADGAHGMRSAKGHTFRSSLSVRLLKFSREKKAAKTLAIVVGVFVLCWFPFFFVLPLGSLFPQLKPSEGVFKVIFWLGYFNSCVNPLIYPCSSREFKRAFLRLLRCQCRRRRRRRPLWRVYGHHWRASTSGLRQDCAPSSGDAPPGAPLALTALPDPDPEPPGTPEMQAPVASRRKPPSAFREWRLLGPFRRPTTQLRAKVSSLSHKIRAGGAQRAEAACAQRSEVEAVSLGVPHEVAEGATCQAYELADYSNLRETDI
Sequence of 5-hydroxytryptamine receptor 3A (Homo sapiens) (P46098 whole entry): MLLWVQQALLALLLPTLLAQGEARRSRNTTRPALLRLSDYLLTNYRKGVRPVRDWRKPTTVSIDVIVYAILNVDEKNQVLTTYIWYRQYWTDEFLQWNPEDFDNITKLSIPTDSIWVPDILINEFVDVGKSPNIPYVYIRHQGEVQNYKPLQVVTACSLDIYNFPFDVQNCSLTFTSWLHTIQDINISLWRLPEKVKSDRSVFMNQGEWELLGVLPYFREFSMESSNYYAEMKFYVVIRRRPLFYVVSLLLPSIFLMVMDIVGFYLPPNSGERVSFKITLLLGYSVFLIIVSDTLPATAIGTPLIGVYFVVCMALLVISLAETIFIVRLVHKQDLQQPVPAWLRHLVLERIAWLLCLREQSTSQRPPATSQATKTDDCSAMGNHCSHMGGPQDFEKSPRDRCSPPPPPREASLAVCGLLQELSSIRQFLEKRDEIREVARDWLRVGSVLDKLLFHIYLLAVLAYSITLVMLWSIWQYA
Sequence of Kappa-type opioid receptor (Homo sapiens) (P41145 whole entry): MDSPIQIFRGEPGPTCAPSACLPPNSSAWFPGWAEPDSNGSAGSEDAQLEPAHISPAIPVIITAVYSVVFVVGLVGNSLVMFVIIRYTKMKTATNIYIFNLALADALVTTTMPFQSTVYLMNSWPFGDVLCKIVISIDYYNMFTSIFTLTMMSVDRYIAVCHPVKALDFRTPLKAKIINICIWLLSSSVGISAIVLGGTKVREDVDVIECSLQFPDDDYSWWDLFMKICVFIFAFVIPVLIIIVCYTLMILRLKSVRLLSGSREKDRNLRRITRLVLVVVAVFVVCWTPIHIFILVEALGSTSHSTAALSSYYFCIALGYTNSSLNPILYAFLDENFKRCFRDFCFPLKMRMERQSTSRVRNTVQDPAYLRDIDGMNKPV
Sequence of Sodium-dependent dopamine transporter (Homo sapiens) (Q01959 whole entry): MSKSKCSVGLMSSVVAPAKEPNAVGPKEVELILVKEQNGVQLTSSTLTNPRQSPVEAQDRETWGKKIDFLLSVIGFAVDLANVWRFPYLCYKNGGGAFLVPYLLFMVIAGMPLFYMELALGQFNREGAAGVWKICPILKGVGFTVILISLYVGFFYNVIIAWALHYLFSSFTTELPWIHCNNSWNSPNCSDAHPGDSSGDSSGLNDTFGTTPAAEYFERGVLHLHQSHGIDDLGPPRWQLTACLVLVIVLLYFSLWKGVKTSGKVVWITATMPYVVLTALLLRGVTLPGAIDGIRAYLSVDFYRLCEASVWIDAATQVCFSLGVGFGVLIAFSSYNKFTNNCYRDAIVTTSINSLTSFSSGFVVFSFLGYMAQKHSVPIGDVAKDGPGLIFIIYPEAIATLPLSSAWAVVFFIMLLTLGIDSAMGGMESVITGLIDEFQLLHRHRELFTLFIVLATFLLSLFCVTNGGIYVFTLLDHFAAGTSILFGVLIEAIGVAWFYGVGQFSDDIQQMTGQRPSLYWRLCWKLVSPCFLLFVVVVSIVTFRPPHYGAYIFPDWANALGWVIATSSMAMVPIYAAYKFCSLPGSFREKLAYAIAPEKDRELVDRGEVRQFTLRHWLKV
Sequence of Adenosine receptor A3 (Homo sapiens) (P0DMS8 whole entry): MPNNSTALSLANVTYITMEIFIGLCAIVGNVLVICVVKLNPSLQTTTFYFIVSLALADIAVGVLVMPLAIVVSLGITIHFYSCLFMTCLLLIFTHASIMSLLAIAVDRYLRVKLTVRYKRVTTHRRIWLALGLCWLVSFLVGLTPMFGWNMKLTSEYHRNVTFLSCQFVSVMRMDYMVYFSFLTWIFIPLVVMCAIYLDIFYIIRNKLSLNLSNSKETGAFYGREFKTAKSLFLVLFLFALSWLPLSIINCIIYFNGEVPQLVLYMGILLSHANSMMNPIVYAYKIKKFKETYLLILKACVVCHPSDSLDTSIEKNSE
Sequence of Muscarinic acetylcholine receptor M1 (Homo sapiens) (P11229 whole entry): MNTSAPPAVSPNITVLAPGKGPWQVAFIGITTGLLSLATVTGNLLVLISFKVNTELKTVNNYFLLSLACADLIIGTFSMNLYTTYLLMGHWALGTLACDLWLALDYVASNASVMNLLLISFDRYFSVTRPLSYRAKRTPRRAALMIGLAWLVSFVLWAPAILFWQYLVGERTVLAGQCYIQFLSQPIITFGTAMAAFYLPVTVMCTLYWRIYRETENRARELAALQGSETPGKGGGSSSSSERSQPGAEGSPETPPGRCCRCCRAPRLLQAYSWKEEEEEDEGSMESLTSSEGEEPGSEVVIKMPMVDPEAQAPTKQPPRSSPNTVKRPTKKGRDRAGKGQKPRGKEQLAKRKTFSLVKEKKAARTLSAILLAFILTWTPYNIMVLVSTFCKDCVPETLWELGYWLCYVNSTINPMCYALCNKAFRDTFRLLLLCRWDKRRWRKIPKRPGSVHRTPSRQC
Sequence of Alpha-2A adrenergic receptor (Homo sapiens) (P08913 whole entry): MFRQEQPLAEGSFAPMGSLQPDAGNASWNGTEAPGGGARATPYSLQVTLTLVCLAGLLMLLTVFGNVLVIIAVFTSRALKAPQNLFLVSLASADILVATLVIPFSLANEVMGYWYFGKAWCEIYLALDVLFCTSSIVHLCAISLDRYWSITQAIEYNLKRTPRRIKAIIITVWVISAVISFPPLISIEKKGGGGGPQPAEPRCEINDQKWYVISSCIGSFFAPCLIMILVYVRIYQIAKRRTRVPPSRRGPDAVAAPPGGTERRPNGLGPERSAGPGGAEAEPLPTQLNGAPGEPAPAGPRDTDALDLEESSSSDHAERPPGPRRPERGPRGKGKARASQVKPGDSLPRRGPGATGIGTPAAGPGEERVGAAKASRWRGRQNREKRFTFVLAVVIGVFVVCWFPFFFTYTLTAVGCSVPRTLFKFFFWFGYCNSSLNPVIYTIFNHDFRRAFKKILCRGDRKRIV

CN1CCN(C)/C(=N/c2ccc([N+](=O)[O-])cc2C(=O)Nc2ccccc2)C1
remaining at 8 h [1]: 99%
inhibition [2]: 2.65%
Activity (Mus musculus [3]): Non-toxic
inhibition [4]: 1.64%
inhibition (Rattus norvegicus [5]): 1.61%
inhibition (Rattus norvegicus [6]): 34.9%
inhibition [7]: 10.9%
inhibition at 10 µM (CYP2C19): 17%
inhibition at 10 µM [8]: 7.06%
inhibition [9]: -2.06%
concentration at 20 min [10]: 1450 nM
Stability (Liver): 42.9%
Activity (Mus musculus [11]): Non-toxic
inhibition [12]: 26.7%
concentration at 2 h [13]: 210 nM
inhibition at 10 µM (CYP2D6): 28%
inhibition [14]: 10.8%
inhibition [15]: -7.82%
inhibition [16]: 1.1%
inhibition [17]: -0.5%
EC50 [18]: 0.02 µM
solubility [19]: 40.4 µg/mL (≈ 110 µM)
inhibition [20]: 9.71%
inhibition [21]: 0.73%
inhibition (Mus musculus [22]): 0%
inhibition [23]: 10.8%
Activity (Mus musculus [24]): Non-toxic
Activity (Mus musculus [25]): Non-toxic
inhibition at 10 µM (CYP2C9): 7%
inhibition (Rattus norvegicus [26]): 6.41%
inhibition [27]: 0.52%
inhibition [28]: -1.53%
inhibition [29]: 17%
inhibition [30]: 2.12%
EC50 [31]: 0.04 µM
inhibition [32]: 2.1%
